Legend:
[1] = test system: TNFα-induced IKKβ-mediated NFκB activity; experiment: κB luciferase reporter assay; format: cell-based; settings: for inhibition of TNFα-induced NFκB activity (SAR, in words): A549 luciferase reporter
[2] = test system: MiaPaCa2 cells subcutaneously implanted; experiment: Pancreatic tumor xenograft model; format: in vivo, athymic nude mice; settings: treated versus vehicle, n = 5
Outline: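 MiaPaCa2 cells (2.5×10⁶, Matrigel 2:1) were implanted s.c. in the flank of athymic nude mice and randomized at day 20 (n=6/group). Arms: vehicle, test compound 40 mg/kg orally daily, gemcitabine 15 mg/kg i.p. every 72 h, or combination. Mice were sacrificed after day 27. On FFPE tumors, Ki-67 was scored as % positive cells over 4 fields, and p-IKKβ by IHC histoscore (proportion 1–5 × intensity 0–3); n=5, unpaired t-test.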

MiaPaCa2 cells [3] = experiment: Colony formation assay; format: cell-based; settings: 5 μM; compared to DMSO treated cells
Outline: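 MiaPaCa2 cells (1.0×10³) were seeded in 6-well plates and treated 24 h. They were then washed and grown 8–10 days, with medium changed every 3 days. Cells were fixed in 4% paraformaldehyde 15 min and stained with 0.5% crystal violet 2 h at room temperature. Colonies were counted in triplicate from 10x bright-field images against vehicle (DMSO); unpaired t-test.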

MiaPaCa2 cells [4] = experiment: Cell scratch; format: cell-based; settings: 5 μM at 24 and 48h; compared to DMSO
MiaPaCa2 cells [5] = experiment: Live/dead cell assay; format: cell-based; settings: 5 and 10 μM for 24h
MiaPaCa2 = experiment: Growth inhibition assay; format: cell-based
Outline: (§1)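 Cell viability was read with PrestoBlue after 72 h incubation with test compound, n=3. Data are average ± SEM.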

[6] = test system: caspase 3/7 activity in MiaPaCa2 cells; experiment: Caspase 3/7 assay; format: cell-based; settings: 10 μM, 24h
Outline: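 MiaPaCa2 cells were exposed to test compound for 24 h at 0.1% final DMSO, n=3. At 21 h, alamarBlue (1/10 well volume) was added for 3 h and fluorescence read at 560ex/590em. Plates equilibrated 15 min at room temperature, then Caspase-Glo reagent was added and luminescence read 2 h later. Value = (luminescence×100/fluorescence)/DMSO average.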

T3M4 = experiment: Growth inhibition assay; format: cell-based; settings: 3-day cell growth assay
Outline: as §1

[7] = Pharmacokinetic studies in mice; format: in vivo, CD1 mice
Outline: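 CD1 mice received test compound orally at 20 mg/kg in DMSO:PEG400:H₂O 1:4:5, or intravenously at 10 mg/kg in DMSO:PEG400:H₂O 1:5:4. Mice were sacrificed at 0.083–24 h (8 time points) and plasma analysed by LC/MS/MS with carbamazepine as internal standard. PK parameters came from non-compartmental analysis; oral bioavailability was derived from oral versus intravenous AUC.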

## 1-(3-(1-methyl-1H-pyrazol-4-yl)quinoxalin-6-yl)-3-(3-(trifluoromethyl)phenyl)urea [compound 79]
[1]; screened at 10μM
  inhibition of TNFα-induced NFκB activity (SAR, in words): further improvement of activity

## 1-(3-chloro-4-fluorophenyl)-3-(3-(1-methyl-1H-pyrazol-4-yl)quinoxalin-6-yl)urea [compound 80]
[1]; screened at 10μM
  potency in NFκB screen relative to 13–197: ~ 3 fold

## 1-(4-fluoro-3-(trifluoromethoxy)phenyl)-3-(3-(1-methyl-1H-pyrazol-4-yl)quinoxalin-6-yl)urea [compound 83]
[1]; screened at 10μM
  inhibition of TNFα-induced NFκB activity (SAR, in words): further improved

## 1-(4-fluoro-3-(trifluoromethyl)phenyl)-3-(3-(1-methyl-1H-pyrazol-4-yl)quinoxalin-6-yl)urea [compound 84]
[2]; immunohistochemistry
  p-IKKβ levels in tumor tissue: reduction in p-IKKβ levels
[2]
  Ki67 staining (proliferation index) in tumor tissue: reduction in Ki67 staining
MiaPaCa2 cells [3]
  inhibition of colony forming ability: > 50%
MiaPaCa2 cells [4]
  inhibition of cell migration: more effective inhibiting the migration of PDAC cells
MiaPaCa2 cells [5]
  cell death in live/dead assay: induced MiaPaCa2 cell death in a dose-dependent manner
MiaPaCa2; 3-day cell growth assay, MiaPaCa2
  growth inhibition: low-μM potency
MiaPaCa2; cell line not specified at place
  potency in inhibiting pancreatic cancer cell growth relative to 13–197: ~ 4 fold
[1]; 84 versus reported value for 13–197
  IC50 ratio versus 13–197, TNFα-induced NFκB inhibition: ~ 2.5 fold
[1]; read-out: IC50, TNFα-induced IKKβ-mediated NFκB activity, dose-response, dual luciferase reporter assay, n = 3
  IC50: 3.3 ± 0.5 µM
[1]; screened at 10μM
  inhibition of TNFα-induced NFκB activity (SAR, in words): most potent inhibitor
[6]
  caspase 3/7 activation: most potently induced caspase activation
  caspase 3/7 induction relative to 13–197: ~ 4 fold
T3M4
  growth inhibition: low-μM potency
[7]
  increase in oral bioavailability (%F) relative to 13–197: ~ 5.7 fold
[7]; 10 mg/kg intravenous versus 20 mg/kg oral
  intravenous exposure (AUC0−∞) relative to oral exposure: ~ 2.8 fold
[7]; 20 mg/kg oral
  Tmax and Cmax relative to 13–197: ~ 2.5 times
  exposure (AUC0−∞) relative to 13–197: ~ 4.3 fold

## 1-(4-fluoro-3-methoxyphenyl)-3-(3-(1-methyl-1H-pyrazol-4-yl)quinoxalin-6-yl)urea [compound 82]
[1]; screened at 10μM
  inhibition of TNFα-induced NFκB activity (SAR, in words): activity was restored

## 1-(4-fluoro-3-methylphenyl)-3-(3-(1-methyl-1H-pyrazol-4-yl)quinoxalin-6-yl)urea [compound 81]
[1]; screened at 10μM
  inhibition of TNFα-induced NFκB activity (SAR, in words): dramatically reduced the activity

## Cn1cc(-c2cnc3ccc(NC(=O)Nc4ccc(F)c(Br)c4)cc3c2)cn1 [compound 85, 1-(3-bromo-4-fluorophenyl)-3-(3-(1-methyl-1H-pyrazol-4-yl)quinolin-6-yl)urea]
[1]; screened at 10μM
  inhibition of TNFα-induced NFκB activity (SAR, in words): loss of activity

## Cn1ccc(-c2cnc3ccc(NC(=O)Nc4ccc(F)c(Br)c4)cc3n2)c1 [compound 86, 1-(3-bromo-4-fluorophenyl)-3-(3-(1-methyl-1H-pyrrol-3-yl)quinoxalin-6-yl)urea]
[1]; screened at 10μM
  inhibition of TNFα-induced NFκB activity (SAR, in words): loss of activity
